The record followed here is ChEMBL document CHEMBL3272099, “Antibacterial activity of N-(beta-styryl) formamides related to tuberin” (J Med Chem, 1978).

≈ marks a conversion by molar mass, not a printed value. Calls of active or inactive are those of the source. The calls are words filed in the database; no cut-off is given here.

Data set [1] concerns Mycolicibacterium phlei. Kind of data set: Antibacterial activity against Mycobacterium phlei. It counts as functional. Summed up:
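MIC by standard agar dilution, run in duplicate; estimated standard deviation under 0.15 log units; reported as log 1/MIC (molar).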

Data set [2] relates to Staphylococcus aureus. In words: Antibacterial activity against Staphylococcus aureus at 200 ug/ml. It counts as functional, organism-based.
A short description of data set [3]: C18 corasil-25 wt % MeOH partition coefficient, log K of the compound in 0.001 M phosphate buffer. To be noted: pH 7.4.
Data set [4] can be described thus: C18 corasil-octanol partition coefficient, log P of the compound in 0.01 M phosphate buffer at pH 7 by LC on C18 Corasil coated with 1-octanol. To be noted: octanol/0.01 M phosphate buffer (C18 Corasil-octanol).
Data set [5] deals with Staphylococcus aureus. Kind of data set: Antibacterial activity against Staphylococcus aureus. Type of data set: functional.
Data set [6] concerns Mycolicibacterium phlei. Kind of data set: Antibacterial activity against Mycobacterium phlei at 640 ug/ml. It counts as functional, organism-based.

`O=CN/C=C/c1ccc(F)cc1`: in data set [1], the MIC was found to be 160 µg/mL (≈ 969 µM). In data set [2], the result was inactive. Besides, in data set [3], the “log K” value came out at 0.33. The compound further yielded a logD in data set [4] of 2.11.

`O=CN/C=C/C1CCCCC1` registered an MIC in data set [1] of 160 µg/mL (≈ 1040 µM). In addition, in data set [2], the outcome was inactive.

In data set [1], `Cc1ccc(/C=C/NC=O)cc1` displayed an MIC of 40 µg/mL (≈ 248 µM). In addition, the result in data set [2] was inactive. Also, the “log K” value in data set [3] is 0.66. Besides, in data set [4], the logD was determined as 2.45.

On to `O=CN/C=C/c1ccccc1`, for which the MIC in data set [1] was found to be 640 µg/mL (≈ 4350 µM); in data set [5], 50 µg/mL (≈ 340 µM). Further, the “log K” value in data set [3] turned out to be 0.21. Further, in data set [4], the logD is 1.95.

`O=CN/C=C/c1ccco1`: the outcome in data set [2] and in data set [6] was inactive.

For the compound `O=CN/C=C/c1ccc(S(=O)(=O)c2ccccc2)cc1`, in data set [1], 320 µg/mL (≈ 1110 µM) was the least that counted as inhibitory (MIC). In addition, the result in data set [2] was inactive. The “log K” value in data set [3] amounted to 0.78. This compound came in with a log distribution coefficient (logD) in data set [4] of 1.95.

On to `CC(C)(C)c1ccc(/C=C/NC=O)cc1`, for which the minimum inhibitory concentration (MIC) in data set [1] was 80 µg/mL (≈ 394 µM); in data set [5], 200 µg/mL (≈ 984 µM). Also, in data set [3], the “log K” value was determined as 1.71. Moreover, in data set [4], the logD stood at 3.82.

Turning to `O=CN/C=C/c1ccc(C(F)(F)F)cc1`, the figures for the minimal inhibitory concentration (MIC) in data set [1] and in data set [5] were 80 µg/mL (≈ 372 µM) and 100 µg/mL (≈ 465 µM), respectively. The “log K” value in data set [3] was found to be 1.09. This compound showed a logD in data set [4] of 3.06.

As for `N#Cc1ccc(/C=C/NC=O)cc1`, in data set [1], the MIC was 640 µg/mL (≈ 3720 µM). For the same compound, the outcome in data set [2] was inactive. For the same compound, the “log K” value in data set [3] is on record as 0.04. This compound also came in with a logD in data set [4] of 1.62.

In data set [1], `CN(C)c1ccc(/C=C/NC=O)cc1` displayed an MIC of 640 µg/mL (≈ 3360 µM). Besides, the outcome in data set [2] was inactive. In addition, the “log K” value in data set [3] worked out at 0.48. In addition, in data set [4], the logD is 2.03.

In the case of `CSc1ccc(/C=C/NC=O)cc1`, the MIC in data set [1] is 40 µg/mL (≈ 207 µM); in data set [5], 100 µg/mL (≈ 517 µM). The “log K” value in data set [3] is 0.77. Further, the pH-dependent lipophilicity (logD) in data set [4] worked out at 2.55.

For the compound `O=CN/C=C/c1ccc(O)cc1`, the result in data set [2] and in data set [6] was inactive.

Turning to `CCOc1ccc(/C=C/NC=O)cc1`, the MIC in data set [1] was determined as 40 µg/mL (≈ 209 µM). Also, the result in data set [2] was inactive. Besides, the “log K” value in data set [3] was 0.65. For the same compound, in data set [4], the logD was 2.31.

On to `O=CN/C=C/c1ccc(I)cc1`, for which the MIC worked out at 160 µg/mL (≈ 586 µM) in data set [1] and 200 µg/mL (≈ 732 µM) in data set [5]. Further, in data set [3], the “log K” value was determined as 1.14. The compound further displayed a logD in data set [4] of 3.18.

As to `O=CN/C=C/c1ccc(Cl)cc1`, the MIC in data set [1] is 80 µg/mL (≈ 440 µM); in data set [5], 200 µg/mL (≈ 1100 µM). Also, the “log K” value in data set [3] is 0.79. The logD in data set [4] stood at 2.7.

In turn, `CC(=O)Oc1ccc(/C=C/NC=O)cc1` yielded an MIC in data set [1] of 640 µg/mL (≈ 3120 µM). The result in data set [2] was inactive. Further, the “log K” value in data set [3] came out at 0.16. Further, in data set [4], the logD turned out to be 1.32.

`CCCCOc1ccc(/C=C/NC=O)cc1` registered an MIC in data set [1] of 80 µg/mL (≈ 365 µM). Also, in data set [2], the result was inactive. The “log K” value in data set [3] is on record as 1.62. The logD in data set [4] came out at 3.32.

For the compound `CC(C)Oc1ccc(/C=C/NC=O)cc1`, the MIC in data set [1] stood at 320 µg/mL (≈ 1560 µM). The outcome in data set [2] was inactive. In addition, in data set [3], the “log K” value was 0.93. Also, the pH-dependent lipophilicity (logD) in data set [4] was found to be 2.61.

In turn, `O=CN/C=C/c1cccc2ccccc12` had an MIC in data set [1] of 80 µg/mL (≈ 406 µM). For the same compound, the outcome in data set [2] was inactive.

As to `O=CN/C=C/c1cccs1`, the results for the MIC in data set [1] and in data set [5] were 320 µg/mL (≈ 2090 µM) and 25 µg/mL (≈ 163 µM), respectively.

The compound `CCCCC/C=C/NC=O` showed a minimum inhibitory concentration (MIC) in data set [1] of 40 µg/mL (≈ 283 µM). Besides, the result in data set [2] was inactive.

Consider `CCN(CC)c1ccc(/C=C/NC=O)cc1`, for which, in data set [1], the MIC was determined as 320 µg/mL (≈ 1470 µM). In addition, the result in data set [2] was inactive. Besides, the logD in data set [4] came to 2.9.

The compound `COc1ccc(/C=C/NC=O)cc1` came in with an MIC in data set [1] of 80 µg/mL (≈ 451 µM). The outcome in data set [2] was inactive. For the same compound, the “log K” value in data set [3] is 0.28. The compound further gave a logD in data set [4] of 1.94.

`O=CN/C=C/c1ccc(Br)cc1`: the MIC in data set [1] came to 160 µg/mL (≈ 708 µM); in data set [5], 100 µg/mL (≈ 442 µM). Moreover, the “log K” value in data set [3] is on record as 0.96. This compound also had a logD in data set [4] of 2.87.

On to `O=CN/C=C/c1ccc([N+](=O)[O-])cc1`, for which the minimal inhibitory concentration (MIC) turned out to be 320 µg/mL (≈ 1670 µM) in data set [1] and 3 µg/mL (≈ 15.6 µM) in data set [5]. In data set [3], the “log K” value was 0.24. In data set [4], this compound gave a logD of 1.94.

For the compound `O=CN/C=C/c1ccc2ccccc2c1`, inhibition of growth in data set [1] (MIC) required 20 µg/mL (≈ 101 µM). Besides, the outcome in data set [2] was inactive. In data set [3], the “log K” value was found to be 1.16. The compound also gave a logD in data set [4] of 3.22.
